Measured values taken from ChEMBL document CHEMBL4346653, “A2B Adenosine Receptor Antagonists with Picomolar Potency” (J Med Chem, 2019).

Tests used:
Adenosine receptor A2b [1] = molecular target: T1, Adenosine receptor A2b (Homo sapiens, UniProt P29275); test: Displacement of [3H]PSB-603 from recombinant human A2B adenosine receptor expressed in CHO cell membranes measured after 75 mins in presence of adenosine deaminase by liquid scintillation counting method
T1 sequence (P29275 whole entry): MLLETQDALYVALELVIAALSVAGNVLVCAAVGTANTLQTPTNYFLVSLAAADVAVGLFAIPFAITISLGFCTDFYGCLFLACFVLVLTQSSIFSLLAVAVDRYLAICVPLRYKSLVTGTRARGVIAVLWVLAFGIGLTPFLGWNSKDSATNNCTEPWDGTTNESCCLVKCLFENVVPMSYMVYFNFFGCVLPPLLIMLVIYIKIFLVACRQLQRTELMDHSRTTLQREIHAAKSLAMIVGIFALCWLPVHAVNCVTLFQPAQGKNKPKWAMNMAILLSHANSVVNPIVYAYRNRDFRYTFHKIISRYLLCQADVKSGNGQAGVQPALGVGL
Outline: (§1)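 Competition binding on membranes of cells recombinantly expressing the human receptor (CHO or HEK cells), with tritiated radioligand per subtype: [3H]PSB-603 for A2B, [3H]MSX-2 for A2A, [3H]CCPA for A1, [3H]PSB-11 for A3. Ki ± SEM from n = 3, some from extrapolated curves. Weak binders are reported as % inhibition of radioligand binding at 1 μM.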

Adenosine receptor A2a [2] = molecular target: T2, Adenosine receptor A2a (Homo sapiens, UniProt P29274); test: Displacement of [3H]MSX-2 from recombinant human A2A adenosine receptor expressed in CHO cell membranes measured after 30 mins in presence of adenosine deaminase by liquid scintillation counting method; outline: as §1
T2 sequence (P29274 whole entry): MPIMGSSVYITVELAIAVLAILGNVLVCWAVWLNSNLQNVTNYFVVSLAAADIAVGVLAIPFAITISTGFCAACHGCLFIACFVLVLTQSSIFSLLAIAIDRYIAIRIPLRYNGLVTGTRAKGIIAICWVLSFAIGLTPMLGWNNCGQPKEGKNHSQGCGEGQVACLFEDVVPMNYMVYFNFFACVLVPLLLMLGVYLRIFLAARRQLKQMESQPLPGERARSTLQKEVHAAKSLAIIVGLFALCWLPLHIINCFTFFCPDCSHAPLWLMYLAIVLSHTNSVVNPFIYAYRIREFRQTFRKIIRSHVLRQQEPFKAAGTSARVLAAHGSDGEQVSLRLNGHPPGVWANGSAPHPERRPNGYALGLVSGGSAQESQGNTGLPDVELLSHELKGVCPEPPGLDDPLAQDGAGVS

Adenosine receptor A1 [3] = molecular target: T3, Adenosine receptor A1 (Homo sapiens, UniProt P30542); test: Displacement of [3H]CCPA from recombinant human A1 adenosine receptor expressed in CHO cell membranes measured after 90 mins in presence of adenosine deaminase by liquid scintillation counting method; outline: as §1
T3 sequence (P30542 whole entry): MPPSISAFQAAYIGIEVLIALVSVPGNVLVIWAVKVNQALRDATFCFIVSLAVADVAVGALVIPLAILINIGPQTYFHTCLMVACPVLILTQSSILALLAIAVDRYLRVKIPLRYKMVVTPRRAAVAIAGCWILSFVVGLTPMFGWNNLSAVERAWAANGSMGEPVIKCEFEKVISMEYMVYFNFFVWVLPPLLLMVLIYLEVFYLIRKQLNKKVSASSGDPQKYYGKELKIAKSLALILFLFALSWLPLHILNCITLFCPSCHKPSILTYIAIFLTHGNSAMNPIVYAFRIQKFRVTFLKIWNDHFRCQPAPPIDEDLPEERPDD

Adenosine receptor A3 [4] = molecular target: T4, Adenosine receptor A3 (Homo sapiens, UniProt P0DMS8); test: Displacement of [3H]PSB-11 from recombinant human A3 adenosine receptor expressed in CHO cell membranes measured after 45 mins in presence of adenosine deaminase by liquid scintillation counting method; outline: as §1
T4 sequence (P0DMS8 whole entry): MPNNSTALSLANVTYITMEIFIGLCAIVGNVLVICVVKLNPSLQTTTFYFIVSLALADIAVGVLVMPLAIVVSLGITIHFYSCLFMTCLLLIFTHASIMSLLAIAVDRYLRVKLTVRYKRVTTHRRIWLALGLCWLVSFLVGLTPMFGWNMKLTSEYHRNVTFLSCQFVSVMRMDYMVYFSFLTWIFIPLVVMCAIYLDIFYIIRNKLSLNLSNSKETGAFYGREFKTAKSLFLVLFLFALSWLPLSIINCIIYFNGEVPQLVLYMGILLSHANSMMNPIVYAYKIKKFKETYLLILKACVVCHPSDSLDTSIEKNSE

Adenosine receptor A2a [5] = molecular target: T2, Adenosine receptor A2a; test: Displacement of [3H]MSX-2 from recombinant human A2A adenosine receptor expressed in CHO cell membranes at 1 uM measured after 30 mins in presence of adenosine deaminase by liquid scintillation counting method relative to control
Outline: (§2)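 Single-point competition binding at human AR subtype membranes, each against its own tritiated radioligand. The test compound is given at 1 μM, and the result is reported as percent inhibition of radioligand binding. The radioligand-specific footnotes give n = 3.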

[6] = molecular target: T5, Adenosine receptor A1 (Homo sapiens) (UniProt P30542); test: Displacement of [3H]CCPA from recombinant human A1 adenosine receptor expressed in CHO cell membranes at 1 uM measured after 90 mins in presence of adenosine deaminase by liquid scintillation counting method relative to control; outline: as §2
T5 sequence (whole entry): T3 sequence (P30542 whole entry)

[7] = molecular target: T6, Adenosine receptor A3 (Homo sapiens) (UniProt P0DMS8); test: Displacement of [3H]PSB-11 from recombinant human A3 adenosine receptor expressed in CHO cell membranes at 1 uM measured after 45 mins in presence of adenosine deaminase by liquid scintillation counting method relative to control; outline: as §2
T6 sequence (whole entry): T4 sequence (P0DMS8 whole entry)

Homo sapiens [8] = species: Homo sapiens; test: Selectivity index, ratio of Ki for displacement of [3H]MSX-2 from recombinant human A2A adenosine receptor expressed in CHO cell membranes to Ki for displacement of [3H]PSB-603 from recombinant human A2B adenosine receptor expressed in CHO cell membranes
Homo sapiens [9] = species: Homo sapiens; test: Selectivity index, ratio of Ki for displacement of [3H]CCPA from recombinant human A1 adenosine receptor expressed in CHO cell membranes to Ki for displacement of [3H]PSB-603 from recombinant human A2B adenosine receptor expressed in CHO cell membranes
Homo sapiens [10] = species: Homo sapiens; test: Selectivity index, ratio of Ki for displacement of [3H]PSB-11 from recombinant human A3 adenosine receptor expressed in CHO cell membranes to Ki for displacement of [3H]PSB-603 from recombinant human A2B adenosine receptor expressed in CHO cell membranes
Adenosine receptor A2b [11] = molecular target: T7, Adenosine receptor A2b (Mus musculus, UniProt Q60614); test: Displacement of [3H]PSB-603 from recombinant mouse A2B adenosine receptor expressed in CHO cell membranes measured after 75 mins in presence of adenosine deaminase by liquid scintillation counting method
T7 sequence (Q60614 whole entry): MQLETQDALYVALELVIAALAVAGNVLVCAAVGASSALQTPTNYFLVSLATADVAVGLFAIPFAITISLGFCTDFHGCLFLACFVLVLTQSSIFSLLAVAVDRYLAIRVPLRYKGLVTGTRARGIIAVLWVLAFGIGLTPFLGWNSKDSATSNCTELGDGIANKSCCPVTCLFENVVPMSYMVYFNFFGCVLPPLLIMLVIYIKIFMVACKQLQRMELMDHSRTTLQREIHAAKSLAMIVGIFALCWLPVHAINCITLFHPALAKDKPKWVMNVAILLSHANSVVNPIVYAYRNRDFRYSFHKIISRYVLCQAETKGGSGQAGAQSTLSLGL

Adenosine receptor A1 [12] = molecular target: T8, Adenosine receptor A1 (Mus musculus, UniProt Q60612); test: Displacement of [3H]CCPA from recombinant mouse A1 adenosine receptor expressed in CHO cell membranes measured after 90 mins in presence of adenosine deaminase by liquid scintillation counting method
T8 sequence (Q60612 whole entry): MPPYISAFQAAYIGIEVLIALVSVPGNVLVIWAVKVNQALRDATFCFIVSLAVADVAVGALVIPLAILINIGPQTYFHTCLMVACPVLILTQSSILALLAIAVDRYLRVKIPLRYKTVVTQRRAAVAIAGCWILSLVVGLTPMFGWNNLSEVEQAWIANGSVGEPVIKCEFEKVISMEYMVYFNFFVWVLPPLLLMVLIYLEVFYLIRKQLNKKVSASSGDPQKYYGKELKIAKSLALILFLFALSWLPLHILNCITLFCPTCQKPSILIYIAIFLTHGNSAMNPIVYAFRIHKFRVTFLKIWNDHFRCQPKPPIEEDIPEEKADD

Adenosine receptor A3 [13] = molecular target: T9, Adenosine receptor A3 (Mus musculus, UniProt Q61618); test: Displacement of [3H]NECA from recombinant mouse A3 adenosine receptor expressed in CHO cell membranes measured after 180 mins in presence of adenosine deaminase by liquid scintillation counting method
T9 sequence (Q61618 whole entry): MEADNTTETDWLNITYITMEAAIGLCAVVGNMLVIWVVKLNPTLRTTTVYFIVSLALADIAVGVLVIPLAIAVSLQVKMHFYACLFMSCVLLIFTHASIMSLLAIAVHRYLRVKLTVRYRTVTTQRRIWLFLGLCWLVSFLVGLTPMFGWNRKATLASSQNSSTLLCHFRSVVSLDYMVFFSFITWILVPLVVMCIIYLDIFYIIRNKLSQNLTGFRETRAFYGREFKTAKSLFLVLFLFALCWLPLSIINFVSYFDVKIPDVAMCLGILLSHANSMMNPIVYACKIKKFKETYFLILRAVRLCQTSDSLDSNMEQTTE

[14] = molecular target: T10, Adenosine receptor A3 (Mus musculus) (UniProt Q61618); test: Displacement of [3H]NECA from recombinant mouse A3 adenosine receptor expressed in CHO cell membranes at 1 uM measured after 180 mins in presence of adenosine deaminase by liquid scintillation counting method relative to control
T10 sequence (whole entry): T9 sequence (Q61618 whole entry)

[15] = molecular target: T11, Adenosine receptor A2b (Homo sapiens) (UniProt P29275); test: Competitive antagonist activity at recombinant human A2B adenosine receptor expressed in CHO cells assessed as reduction in NECA-induced […] cAMP accumulation preincubated for 10 mins followed by NECA stimulation for 15 mins […] and measured after 15 mins; assay type: functional, cell-based
T11 sequence (whole entry): T1 sequence (P29275 whole entry)

Mus musculus = species: Mus musculus; test: Selectivity ratio of Ki for displacement of [3H]CCPA from recombinant mouse A1 adenosine receptor expressed in CHO cell membranes to Ki for displacement of [3H]PSB-603 from recombinant mouse A2B adenosine receptor expressed in CHO cell membranes
[16] = Selectivity ratio of Ki for displacement of [3H]PSB-603 from recombinant mouse A2B adenosine receptor expressed in CHO cell membranes to Ki for displacement of [3H]PSB-603 from recombinant human A2B adenosine receptor expressed in CHO cell membranes

Compound	Ki (Adenosine receptor A2b [1])	Ki (Adenosine receptor A2a [2])	Ki (Adenosine receptor A1 [3])	Ki (Adenosine receptor A3 [4])	inhibition (Adenosine receptor A2a [5])	inhibition [6]	inhibition [7]	Ki (Adenosine receptor A2b [11])	Ki (Adenosine receptor A1 [12])	Ki (Adenosine receptor A3 [13])	inhibition [14]	Kb [15]	Ratio Ki (Homo sapiens [8])	Ratio Ki (Homo sapiens [9])	Ratio Ki (Homo sapiens [10])	Ratio Ki (Mus musculus)	Ratio Ki [16]
CCCn1c(=O)[nH]c2nc(-c3ccc(S(=O)(=O)N4CCN(Cc5cccc(Br)c5)CC4)cc3)[nH]c2c1=O	0.148 nM	92.4 nM	928 nM	> 1000 nM	–	–	23%	0.901 nM	107 nM	> 1000 nM	5%	0.201 nM	620	620	–	> 120	1.5 to 6
CCCn1c(=O)[nH]c2nc(-c3ccc(S(=O)(=O)N4CCN(c5ccc(Cl)cc5F)CC4)cc3)[nH]c2c1=O	1.91 nM	> 1000 nM	> 1000 nM	> 1000 nM	6%	9%	14%	–	–	–	–	–	> 500	> 500	> 500	–	–
CCCn1c(=O)[nH]c2nc(-c3ccc(S(=O)(=O)N4CCN(C(C)c5ccccc5)CC4)cc3)[nH]c2c1=O (stereo not given)	8.34 nM	≥ 1000 nM	≥ 1000 nM	> 1000 nM	42%	42%	0%	–	–	–	–	–	> 120	> 120	> 120	–	–
CCCn1c(=O)[nH]c2nc(-c3ccc(S(=O)(=O)N4CCN(Cc5ccc(Br)c(F)c5)CC4)cc3)[nH]c2c1=O	0.473 nM	403 nM	326 nM	> 1000 nM	–	–	27%	–	–	–	–	–	–	690	–	–	–
CCCn1c(=O)[nH]c2nc(-c3ccc(S(=O)(=O)N4CCN(Cc5ccc(C(=O)O)cc5)CC4)cc3)[nH]c2c1=O	96.7 nM	1160 nM	> 1000 nM	> 1000 nM	–	12%	-7%	–	–	–	–	–	10	10	10	–	–

Second part, led by results:

Ki (Adenosine receptor A2b [1])	Ki (Adenosine receptor A2a [2])	Ki (Adenosine receptor A1 [3])	Ki (Adenosine receptor A3 [4])	inhibition (Adenosine receptor A2a [5])	inhibition [6]	inhibition [7]	Ki (Adenosine receptor A2b [11])	Ki (Adenosine receptor A1 [12])	Ki (Adenosine receptor A3 [13])	inhibition [14]	Kb [15]	Compound	Ratio Ki (Homo sapiens [8])	Ratio Ki (Homo sapiens [9])	Ratio Ki (Homo sapiens [10])	Ratio Ki (Mus musculus)	Ratio Ki [16]
1.24 nM	> 1000 nM	> 1000 nM	> 1000 nM	30%	34%	21%	–	–	–	–	–	CCCn1c(=O)[nH]c2nc(-c3ccc(S(=O)(=O)N4CCN(c5ccc(OC)c(F)c5)CC4)cc3)[nH]c2c1=O	> 800	> 800	> 800	–	–
0.352 nM	> 1000 nM	> 1000 nM	> 1000 nM	31%	23%	1%	–	–	–	–	–	CCCn1c(=O)[nH]c2nc(-c3ccc(S(=O)(=O)N4CCN(c5ccc(OC)c(Cl)c5)CC4)cc3)[nH]c2c1=O	> 2840	> 2840	> 2840	–	–
0.159 nM	2990 nM	> 1000 nM	> 1000 nM	–	24%	36%	–	–	–	–	–	CCCn1c(=O)[nH]c2nc(-c3ccc(S(=O)(=O)N4CCN(c5ccc(I)cc5)CC4)cc3)[nH]c2c1=O	> 6290	> 6290	> 6290	–	–
0.234 nM	> 1000 nM	> 1000 nM	> 1000 nM	24%	-1%	27%	–	–	–	–	–	CCCn1c(=O)[nH]c2nc(-c3ccc(S(=O)(=O)N4CCN(c5cccc(Br)c5)CC4)cc3)[nH]c2c1=O	> 4270	> 4270	> 4270	–	–
0.706 nM	> 1000 nM	> 1000 nM	> 1000 nM	34%	12%	25%	–	–	–	–	–	CCCn1c(=O)[nH]c2nc(-c3ccc(S(=O)(=O)N4CCN(c5ccc(C)cc5)CC4)cc3)[nH]c2c1=O	> 1420	> 1420	> 1420	–	–
3.22 nM	> 1000 nM	> 1000 nM	> 1000 nM	27%	13%	9%	–	–	–	–	–	CCCn1c(=O)[nH]c2nc(-c3ccc(S(=O)(=O)N4CCN(c5ccccc5F)CC4)cc3)[nH]c2c1=O	> 310	> 310	> 310	–	–
0.342 nM	1000 nM	> 1000 nM	53.5 nM	42%	21%	–	–	–	–	–	–	CCCn1c(=O)[nH]c2nc(-c3ccc(S(=O)(=O)N4CCN(c5cccc(Cl)c5)CC4)cc3)[nH]c2c1=O	–	–	160	–	–
